# The list is not random: actives were taken first. Their share in the collection is about 6.1%.
# DAT uptake mod = human DAT dopamine uptake with cocaine, either direction. LLC-PK1 hDAT cells, [14C]-dopamine uptake with cocaine IC80; actives deviate in either direction. B-score at 10 µM. actives 1.3% (n = 110,000);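 active = Z score or B-score, a plate-position-corrected score, falls beyond the plate's 99.7% confidence bounds, in either direction; inactive = both scores lie inside the 99.7% bounds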;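 also: scored against the spread of the other compound wells on the same plate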
# Target sequence (Q01959 whole entry, looked up): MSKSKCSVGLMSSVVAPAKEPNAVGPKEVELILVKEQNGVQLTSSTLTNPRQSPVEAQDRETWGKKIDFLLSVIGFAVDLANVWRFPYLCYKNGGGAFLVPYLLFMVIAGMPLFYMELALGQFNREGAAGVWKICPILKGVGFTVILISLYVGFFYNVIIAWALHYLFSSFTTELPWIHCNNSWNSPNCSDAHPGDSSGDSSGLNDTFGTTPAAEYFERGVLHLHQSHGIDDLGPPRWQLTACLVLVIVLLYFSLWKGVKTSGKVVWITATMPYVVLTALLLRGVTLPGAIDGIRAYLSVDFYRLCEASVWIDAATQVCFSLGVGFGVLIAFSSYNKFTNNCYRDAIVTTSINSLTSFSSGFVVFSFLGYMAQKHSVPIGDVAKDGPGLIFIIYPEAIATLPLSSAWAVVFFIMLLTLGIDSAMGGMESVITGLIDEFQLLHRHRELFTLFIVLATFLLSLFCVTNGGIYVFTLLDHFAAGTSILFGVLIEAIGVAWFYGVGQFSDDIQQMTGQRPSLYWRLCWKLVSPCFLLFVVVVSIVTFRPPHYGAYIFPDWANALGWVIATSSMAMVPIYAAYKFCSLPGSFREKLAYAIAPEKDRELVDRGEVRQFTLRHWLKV
# RAM inhibit = yeast RAM network inhibition | actives 1.8% (n = 190,000) | inhibition, % at 50 µM | S. cerevisiae dse1pr::URA3 reporter, 5-FOA growth OD615, 2 d; analog-sensitive cbk1-as2 kinase mutant strain;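 active = inhibition above a set limit, 3 SD over mean compound inhibition, cut at about 8.4% in these data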;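 also: 0% = DMSO-only wells with no growth and 100% = 10 µM 1-NA-PP1 full growth; inhibition rescues growth on 5-FOA so higher OD means more RAM inhibition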
# WT yeast gro inh = growth inhibition of WT yeast, mitochondrial fusion screen; mitochondrial fusion phenotypic screen, WT strain; inhibition, % at 10 µM; actives 2.1% (n = 190,000); in the data active = inhibition above about 58%; tested in S. cerevisiae
# Measles CPE = protection of cells from measles virus | Measles virus-infected cells, CPE protection, absorbance | protection (pct of control), % at 4 µM | actives 1.5% (n = 140,000) | AID 841; in the data active = protection mostly above about 24%, no sharp cut-off; inactive = mostly below about 26%
# BB579 growth dn = chemicals that inhibit yeast BB579 growth in restrictive medium (lifespan-shortening candidates); inhibition, % at 10 µM; S. cerevisiae BB579 growth, OD615, 48 h; actives 0.51% (n = 140,000); AID 804;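 active = inhibition above a set limit, 3 SD over the mean compound inhibition, cut at about 44% in these data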
#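 Test system: S. cerevisiae DeaD strain BB579 yeast; Medium: restrictive CSMM-D medium; Compound: one dose, 10 µM compound with 0.25% DMSO; Incubation: 4 h cell preincubation, 48 h compound exposure, 30 °C humidified; Signal: OD at 615 nm; Benchmarks: amphotericin B at 10 µg/mL as positive control.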
# Yeast life ext = extends the lifespan of yeast; AID 775; inhibition of the nicotinamide effect, % at 10 µM; actives 0.68% (n = 130,000); S. cerevisiae growth with nicotinamide, OD615; deaD strain in restrictive glucose medium;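 active = inhibition above a set limit, placed 3 SD over the median of all compounds, cut at about 26% in these data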;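 also: 0% = nicotinamide-treated wells and 100% = cells grown without nicotinamide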
#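 assay system = DeaD-strain S. cerevisiae | measured by = absorbance at 615 nm | probe or stimulus = nicotinamide 1.5 mM | buffer or medium = CSMM-D glucose medium, restrictive | times = 48 h at 30 °C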
# Numbers without * were called inactive; / = no result shown.
SMILES,DAT uptake mod,RAM inhibit,WT yeast gro inh,Measles CPE,BB579 growth dn,Yeast life ext
CCOC(=O)c1ccccc1N1C(=O)CSC1=S,-0.573,0.2,16.5,13.2,-24.6,36.9*
CC(C)(C)c1ccc(CSc2nnc(-c3ccccc3NC(=O)c3ccccc3)o2)cc1,/,6.5,-19.1,-0.3,-32.9,-0.6
O=C(N[C@@H](Cc1ccc(O)cc1)C(=O)O)c1ccncc1,-0.0374,/,/,/,/,/
CCC(C)NC(=O)Nc1ccc(Br)cc1 (stereo unspecified),/,0.4,3.9,/,/,/
Cc1ccc(Sc2ccc(CN3CCCCC3)cc2[N+](=O)[O-])cc1,/,-0.1,61.2*,/,/,/
O=C(CN1CCN(c2ccccc2O)CC1)Nc1cccnc1Cl,/,1.7,9.1,/,/,/
Cc1ccc(N2C(=O)CC3(CC4C=CC3C4)C2=O)cc1 (stereo unspecified),-0.0465,-0.6,3.1,52.6*,-61.5,4.1
Cc1ccc2nc(NCC(=O)O)nc(-c3ccccc3)c2c1,0.0777,0.1,15.3,18.4,-38.6,-18.2
COC(=O)C[C@H]1c2cc(F)ccc2S(=O)(=O)N1Cc1ccccc1,-0.415,/,/,/,/,/
CCOC(=O)c1c(NC(=O)c2ccccc2)sc2c1CCc1ccccc1-2,/,4.7,13.8,24.0,-19.4,2.1
N#CCSc1nnc(COc2ccc3ccccc3c2)o1,-0.403,0.8,-63.8,46.1*,-37.6,-13.4
CCc1cccc(NC(=O)c2ccc(Br)o2)c1,4.91*,-0.4,52.2,5.7,-21.9,-24.1
CC1CCC(C(C)C)C(OC(=O)CSc2n[nH]c(=O)[nH]c2=O)C1 (stereo unspecified),-0.304,2.4,4.3,12.8,-46.9,47.5*
Cc1ccc2nsnc2c1S(=O)(=O)NCc1cccnc1,-0.856,2.7,12.8,39.1*,0.2,-17.1
O=C(NCC(c1cccnc1)N1CCN(c2ccc(F)cc2)CC1)c1ccc(F)cc1 (stereo unspecified),3.15*,0.0,13.0,3.7,-29.4,12.4
CCOC(=O)N1CCN(C(=O)c2oc3ccc(S(=O)(=O)N4CCCCCC4)cc3c2C)CC1,-8.1*,1.4,5.5,19.0,-8.5,-11.3
CCOc1ccc(-n2c(=S)sc3c(=O)[nH]c(SCC(=O)NCC4CCCO4)nc32)cc1 (stereo unspecified),/,8.7*,-0.2,10.1,-52.0,8.9
CCC(C)NC(=O)C1CCN(S(=O)(=O)N2CCC3(CC2)OCCO3)CC1 (stereo unspecified),/,0.8,8.8,/,/,/
CC(C)(C)CN1C(=O)C(=O)NC[C@@H]1Cc1ccc(O)cc1,-1.01,/,/,/,/,/
Cc1ccc(OCCCCNC2CCCC(C)C2C)c(C)c1 (stereo unspecified),/,2.7,63.4*,/,/,/
CN(C)c1ccc(/C=N/NC(=O)CN(c2cccc(Cl)c2)S(C)(=O)=O)cc1Br,-0.635,-0.1,12.0,9.8,-23.5,-12.3
CN(C)C(=O)COC(=O)c1ccccc1NC(=O)c1ccco1,/,1.2,3.6,/,/,/
CCOC(=O)C(=NC(C)CC)NNc1cccc(C(F)(F)F)c1 (stereo unspecified),/,0.3,50.9,4.9,-11.8,-3.4
O=C(O)C1C2C=CC(O2)C1C(=O)NC1CCCc2ccccc21 (stereo unspecified),-0.334,0.4,6.1,8.8,77.4*,-11.8
Cn1c(=O)c(C(=O)COC(=O)c2cc(-c3ccccc3)nc3ccccc23)c(N)n(Cc2ccccc2)c1=O,/,6.8,6.7,24.7*,-37.5,7.8
SMILES,DAT uptake mod,RAM inhibit,WT yeast gro inh,Measles CPE,BB579 growth dn,Yeast life ext
CCCN(CCC)C(=O)Cn1c(=O)n(CCC(=O)NCCc2ccccc2)c(=O)c2ccccc21,-7.96*,0.8,-2.3,1.7,-15.0,6.6
COc1ccc(C2=CC(c3ccc(Cl)cc3)n3cnnc3N2)cc1OC (stereo unspecified),-0.121,2.0,7.1,2.8,-21.1,-32.1
Cc1ccc(S(=O)(=O)N2CN(Cc3ccco3)c3nc4ccccc4nc32)cc1,0.78,0.6,3.1,2.2,-1.7,2.8
COc1ccc(Cl)cc1N1C(=O)/C(=C\c2sccc2C)N=C1SCC(=O)NC1CC1,-0.715,8.6*,14.4,15.4,-40.7,-17.0
COc1ccc(-c2cnnc(N/N=C/c3ccc(OC)c(OC)c3)n2)cc1,/,1.0,22.8,5.7,-20.1,-1.4
O=C(/C(=C/O)N=Nc1cccc(C(F)(F)F)c1)c1ccccc1,/,7.7,94.6*,/,/,/
CCN(CC)S(=O)(=O)c1cc(C(=O)Nc2cc(Cl)ccc2N2CCN(C)CC2)ccc1Cl,2.88*,0.8,65.4*,2.8,-64.8,-10.3
O=C(COC(=O)c1ccc(Cl)cc1O)NC(=O)C1CCCCC1,/,3.5,-2.7,/,/,/
CCN(CC)S(=O)(=O)c1ccc(Cl)c(C(=O)Nc2cc(C)nn2-c2ccccc2C(F)(F)F)c1,/,0.7,12.4,20.7,-20.6,3.0
CC(=O)c1c(N2CCN(C)CC2)nc(=S)n(Cc2ccccc2)c1C,/,1.2,-2.6,5.4,-4.2,0.3
OC(CNCc1cccc(Br)c1)c1ccccc1 (stereo unspecified),/,2.4,-16.3,/,/,/
COc1cccc(C(=O)N(c2ccc(C)cc2)C2C=CS(=O)(=O)C2)c1 (stereo unspecified),/,1.8,9.8,/,/,/
CC(C)(C)c1cc[n+](/C(C(=S)Nc2ccccc2F)=C(/[O-])c2ccc3c(c2)OCCO3)cc1,/,1.6,-3.0,/,/,/
COC(=O)c1c(NC(=O)c2nc3nc(C)cc(C(F)F)n3n2)sc2c1CCC2,-0.0275,2.9,59.6*,12.0,-13.1,-10.8
CNC(=S)N(Cc1cccs1)Cc1cc2cc(OC)ccc2[nH]c1=O,/,5.5,16.0,24.2,3.5,2.0
CCSc1nnc(NC(=O)C2CC(=O)N(Cc3ccccc3)C2)s1 (stereo unspecified),/,1.9,4.6,/,/,/
CNc1ccccc1C(C)(C)c1cc(-c2cccc([N+](=O)[O-])c2)no1,/,3.9,51.8,/,/,/
Cc1ccc(C)c(Cn2cnc3c(cnn3C(C)(C)C)c2=O)c1,-0.028,0.5,61.0*,7.1,-25.6,-19.8
O=C(CCSc1nnc(-c2ccncc2)o1)Nc1ccccc1Cl,-0.92,0.3,27.5,29.9*,-28.6,-13.5
COc1ccccc1NC(=S)N(Cc1ccc(C)cc1)Cc1cccnc1,/,1.6,74.2*,/,/,/
CCc1nn(C)c(-c2n[nH]c(=S)n2N)c1Cl,-0.51,1.0,-1.4,43.8*,-9.0,-19.9
CCN=c1scc(-c2ccco2)n1/N=C/c1ccc(O)cc1,-0.35,3.5,2.7,10.2,-19.7,-8.4
C=CCSc1nnc(-c2cc3c(C(F)(F)F)nn(C)c3s2)n1C,-8.83*,0.3,5.6,17.9,-47.8,-8.0
Cc1cccc(N=C2Sc3nc4c(C)c(C)ccc4cc3CN2CCN2CCOCC2)c1,0.367,0.6,11.2,30.8*,99.3*,-12.6
Cc1ccc(NC(=O)Cn2nnc(-c3ccccc3NC(=O)c3cccs3)n2)cc1,0.226,8.4*,9.6,6.3,-51.0,-1.3
Cc1cc[n+](C(C)C(=O)c2ccc(-c3ccccc3)cc2)cc1 (stereo unspecified),/,1.9,29.4,/,/,/
CC(COc1ccccc1Cc1ccccc1)N1CCCCC1 (stereo unspecified),-0.942,/,/,/,/,/

# Source: PubChem BioAssay
